IDH1 mut inh – inhibitors of IDH1 R132H reductase, primary screen, biochemical, plate reader, single point; Isocitrate dehydrogenase [NADP] cytoplasmic (Homo sapiens), O75874; diaphorase/resazurin fluorescence, 60 min; inhibition, % at 10 µM; 70,000 tested, 0.18% active; in the data active = inhibition above about 34%; inconclusive = no clear call, values can overlap the other calls; inactive = below about 11%;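 also: 0% = DMSO and 100% = no enzyme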
GASC1 inh – inhibitors of GASC-1 (KDM4C) histone demethylase, primary screen, biochemical, single concentration HTS | AID 720574, 2013 | inhibition, % at 12.5 µM | GST-KDM4C 2-372, H3K9me3 peptide, LANCE TR-FRET | 96,000 tested, 0.15% active;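 active = mean replicate inhibition above about 25%, with at least 55% of replicates also reaching it, limit read from the data, passing the limit was not always enough; inconclusive = only one of those two conditions met; inactive = neither condition met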
Target sequence (Q9H3R0 2-372 limits assumed): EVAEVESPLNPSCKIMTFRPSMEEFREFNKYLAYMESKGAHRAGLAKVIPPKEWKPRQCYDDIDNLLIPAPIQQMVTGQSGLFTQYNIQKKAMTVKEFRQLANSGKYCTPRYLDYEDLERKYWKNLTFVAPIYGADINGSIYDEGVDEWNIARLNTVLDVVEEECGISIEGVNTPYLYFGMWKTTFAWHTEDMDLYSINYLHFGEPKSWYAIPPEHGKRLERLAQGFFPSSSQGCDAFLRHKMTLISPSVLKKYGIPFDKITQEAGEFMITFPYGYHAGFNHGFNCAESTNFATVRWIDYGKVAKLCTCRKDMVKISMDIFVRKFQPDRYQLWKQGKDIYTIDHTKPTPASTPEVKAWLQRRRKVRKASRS
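System: N-terminal GST-fused human GASC-1 (KDM4C) fragment, residues 2-372; amount: enzyme final amount 10 nM; incubation: reaction 30 min RT, detection step 1 h RT; medium: HEPES buffer, pH 7.5, plus ascorbate; technique: LANCE TR-FRET, Eu antibody, ULight-streptavidin, EDTA, ex 340 nm, em 618/671 nm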
T cruzi growth-1 – T. cruzi intracellular proliferation inhibitors, primary screen, cell-based, beta-gal Tulahuen parasites, NIH3T3 host, luminescence. T. cruzi beta-gal in NIH3T3, GalScreen luminescence, 90 h. inhibition, % at 8.34 µM. 77,000 tested, 5.9% active;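 active = mean inhibition above about 93%, with at least 55% of replicates each passing it, limit read from the data, passing the limit was not always enough; inconclusive = only one of those two conditions holds; inactive = neither condition holds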
Pf Dd2 inh – P. falciparum Dd2 growth inhibitors, primary screen, SYBR Green fluorescence, single dose replicates | 72 h; active compounds read low | activity change, % at 10 µM | 94,000 tested, 2.3% active | AID 1159554, 2015; in the data active = activity change below about -80%; inconclusive = no clear call, values can overlap the other calls
T cruzi growth-2 – T. cruzi intracellular proliferation inhibitors, confirmation, cell-based, NIH3T3 host, beta-gal parasite, luminescence, cherry-pick | shares compounds with T cruzi growth-1 | T. cruzi beta-gal in NIH3T3, GalScreen luminescence, 90 h | inhibition, % at 8.35 µM | 5,600 tested, 72% active;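 active = mean replicate inhibition above about 95% and at least 55% of replicates individually reaching it, limit read from the data; inconclusive = only one of the two criteria is met; inactive = neither criterion is met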
T cruzi growth-3 – inhibitors of intracellular T. cruzi replication, confirmation, NIH3T3 host cells, beta-gal parasites, cherry-pick, set 2 | T. cruzi beta-gal in NIH3T3, GalScreen luminescence, 90 h | inhibition, % at 2.09 µM | 5,600 tested, 21% active | shares compounds with T cruzi growth-1;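 active = mean inhibition above about 95%, with at least 55% of replicates also reaching it, limit read from the data; inconclusive = meets just one of the two conditions; inactive = meets neither condition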;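 also: plate controls were neutral control median for no effect and positive control median for full effect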
3T3 cytotox – cytotoxicity in mouse NIH/3T3 fibroblasts, confirmation, cytotoxicity control for T. cruzi proliferation inhibitor project, cell-based, cherry-pick, single point | shares compounds with T cruzi growth-1 | NIH/3T3 viability, CellTiter-Glo ATP luminescence, 90 h | cytotoxicity (signal decrease), % at 8.35 µM | 5,600 tested, 14% active;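 active = mean signal decrease across replicates above about 35% based on untreated-well scatter, with enough replicates individually passing, limit read from the data; inconclusive = no rule stated though some were filed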;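 also: 0% = median of neutral control wells and 100% = median of positive control wells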
NIH3T3 tox 2 – NIH/3T3 fibroblast cytotoxicity, confirmation, cytotoxicity control, cell-based, cherry-pick, single point, set 2. shares compounds with T cruzi growth-1. 5,600 tested, 56% active. NIH/3T3 viability, CellTiter-Glo ATP luminescence, 90 h. inhibition, % at 24.9 µM;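 active = mean loss of cell viability signal at or above a set limit, and enough replicates individually reaching it; inconclusive = meets only the mean limit or only the replicate share; inactive = meets neither condition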;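 also: 0% = median of neutral control wells and 100% = median of positive control wells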
Starred values were filed as active, the others as inactive; ? = inconclusive; / = no result given; + = active, no number. Shown are actives, neighbours in structure and some others; about 5.8% of the full set was active somewhere.

SMILES	IDH1 mut inh	GASC1 inh	T cruzi growth-1	Pf Dd2 inh	T cruzi growth-2	T cruzi growth-3	3T3 cytotox	NIH3T3 tox 2
C[C@@H]1CCCCO[C@@H](CN(C)C)[C@H](C)CN([C@@H](C)CO)C(=O)c2cc(NC(=O)c3ccncc3)ccc2O1	4	2	100*	29	-11	-38	-9	-4
C/C=C/c1ccc([C@@H]2[C@@H](CNC(=O)CC3CC3)N(C(=O)CC)[C@H]2CO)cc1	/	2	113*	8	9	0	-16	20
Cc1noc(C)c1NC(=O)N(C)C[C@@H]1Oc2c(NS(=O)(=O)c3c(C)noc3C)cccc2C(=O)N([C@H](C)CO)C[C@@H]1C	-1	0	102*	25	102*	10	13	-3
O=C(Nc1cccc(F)c1)N1CCCCN2[C@H](CO)[C@H](c3ccc(C#Cc4ccccc4)cc3)[C@H]2C1	/	-2	71	-63	/	/	/	/
C[C@@H]1CN([C@H](C)CO)C(=O)c2c(c3ccccc3n2C)-c2ccccc2CO[C@@H]1CN(C)S(=O)(=O)c1ccccc1	/	-3	26	-9	/	/	/	/
COc1cccc(C2C(C(=O)c3ccco3)C(=O)C(=O)N2CCN(C)C)c1OC (stereo not given)	0	/	/	/	/	/	/	/
COc1ccc(-c2ccc3c(c2)[C@@H]2[C@@H](CCN2C(=O)c2cnccn2)[C@H](CO)N3)cc1	/	0	?	-44	112*	85	-9	-32
COc1c(O[C@@H]2O[C@H](C(=O)O)[C@@H](O)[C@H](O)[C@H]2O)cc2oc(-c3ccccc3)cc(=O)c2c1O	-1	/	/	/	/	/	/	/
O=C1c2ccccc2C(=O)N1CCc1nc2ccccc2c(=O)n1-c1nc2ccccc2s1	-1	/	/	/	/	/	/	/
Cc1cccc(OCCCC(=O)Nc2ccccc2[N+](=O)[O-])c1C	-1	/	/	/	/	/	/	/
C[C@H](CO)N1C[C@H](C)[C@H](CN(C)C(=O)Nc2cccc3ccccc23)Oc2c(NC(=O)Nc3ccc(C(F)(F)F)cc3)cccc2C1=O	/	/	89	-16	/	/	/	/
COc1ccc(NC(=O)N(C)C[C@H]2Oc3cc(C#CCC(C)C)ccc3S(=O)(=O)N([C@@H](C)CO)C[C@@H]2C)cc1	0	1	95*	-38	106*	61	13	89*
Cc1ccc(S(=O)(=O)Nc2ccc3c(c2)C(=O)N([C@H](C)CO)C[C@@H](C)[C@@H](CN(C)S(=O)(=O)c2ccc(C)cc2)OCCCC[C@H](C)O3)cc1	/	-1	103*	-84*	112*	?	-39	-3
COc1ccc(CN(C)C[C@H]2Oc3c(NC(=O)c4ccc(-c5nccs5)cc4)cccc3C(=O)N([C@H](C)CO)C[C@@H]2C)cc1	-1	1	9	-60	/	/	/	/
C[C@H](CO)N1C[C@H](C)[C@H](CN(C)Cc2ccc(-c3ccccc3)cc2)Oc2ccc(NS(=O)(=O)c3ccc(Cl)cc3)cc2C1=O	2	-2	112*	-12	104*	41	30	103*
CCC(=O)N(C)C[C@H]1Oc2cc(C#CCC3CCCC3)ccc2S(=O)(=O)N([C@@H](C)CO)C[C@@H]1C	6	-1	128*	-77	106*	94	43*	105*
O=C(NC1CCCC1)c1c(NC(=O)c2cc(-c3ccccn3)nc3ccccc23)sc2c1CCC2	0	/	/	/	/	/	/	/
COc1ccc(S(=O)(=O)Nc2ccc3c(c2)C(=O)N([C@@H](C)CO)C[C@@H](C)[C@H](CN(C)S(=O)(=O)c2ccc(F)cc2)OCCCC[C@@H](C)O3)cc1	1	10	108*	-12	114*	65	11	23
C[C@@H]1CN([C@H](C)CO)C(=O)c2cccc(NC(=O)Nc3ccc(C(F)(F)F)cc3)c2O[C@@H]1CN(C)CC1CC1	0	0	37	-40	/	/	/	/
COc1ccc(S(=O)(=O)N(C)C[C@H]2Oc3c(NC(=O)Nc4ccc5c(c4)OCO5)cccc3C(=O)N([C@H](C)CO)C[C@H]2C)cc1	1	1	8	-14	/	/	/	/
C/C=C/c1ccc2c(c1)O[C@@H](CN(C)Cc1ccccc1F)[C@H](C)CN([C@@H](C)CO)S2(=O)=O	0	-2	116*	-22	96*	90	57*	105*
CCOC(=O)c1c(NC(=O)c2ccc(NS(C)(=O)=O)cc2)sc2c1CCCC2	2	/	/	/	/	/	/	/
C[C@@H]1CN([C@@H](C)CO)C(=O)c2cc(NC(=O)Nc3cccc4ccccc34)ccc2O[C@@H](C)CCCCO[C@@H]1CN(C)Cc1ccncc1	/	-1	8	-46	/	/	/	/
C[C@@H]1CN([C@H](C)CO)S(=O)(=O)c2ccc(-c3ccncc3)cc2O[C@H]1CN(C)C	2	4	24	25	/	/	/	/
C[C@H]1CN([C@@H](C)CO)C(=O)c2cc(-c3cncnc3)cnc2O[C@H]1CN(C)C(=O)CN1CCOCC1	0	2	/	19	/	/	/	/
SMILES	IDH1 mut inh	GASC1 inh	T cruzi growth-1	Pf Dd2 inh	T cruzi growth-2	T cruzi growth-3	3T3 cytotox	NIH3T3 tox 2
CCn1c(SCC(=O)Nc2ccccc2C(F)(F)F)nnc1-c1cccc([N+](=O)[O-])c1	0	/	/	/	/	/	/	/
C[C@@H]1CN([C@H](C)CO)C(=O)c2cccc(NC(=O)c3ccc(-c4nccs4)cc3)c2O[C@H]1CN(C)Cc1ccc(Oc2ccccc2)cc1	2	-6	78	-52	/	/	/	/
COCC#Cc1ccc([C@@H]2[C@@H](CO)N3CCCCN(Cc4cncnc4)C[C@H]23)cc1	/	0	103*	30	29	18	-13	65*
C[C@@H]1CN([C@@H](C)CO)S(=O)(=O)c2ccc(C#Cc3ccncc3)cc2O[C@@H]1CN(C)S(=O)(=O)c1ccc(F)cc1	3	-5	114*	-83*	?	51	34*	44*
COc1ccc(S(=O)(=O)Nc2cccc3c2O[C@@H](CN(C)Cc2ccc(C(=O)O)cc2)[C@@H](C)CN([C@H](C)CO)C3=O)cc1	-2	0	101*	6	-30	3	0	5
C[C@H]1CCCCO[C@H](CN(C)S(=O)(=O)c2ccc(Cl)cc2)[C@@H](C)CN([C@@H](C)CO)C(=O)c2cc(NC(=O)CCC(F)(F)F)ccc2O1	4	-2	105*	-73	103*	70	0	19
CC(C)NC(=O)Nc1ccc2c(c1)C(=O)N([C@H](C)CO)C[C@@H](C)[C@@H](CN(C)S(=O)(=O)c1ccc(Cl)cc1)OCCCC[C@@H](C)O2	1	0	98*	-65	96*	13	3	24*
C[C@H]1CN([C@@H](C)CO)S(=O)(=O)c2ccc(C3=CCCCC3)cc2O[C@H]1CN(C)C(=O)Cc1ccncc1	/	2	98*	-77	99*	68	37*	36*
C[C@H](CO)N1C[C@H](C)[C@H](CN(C)Cc2ccc(C(=O)Nc3ccccc3N)cc2)Oc2c(NC(=O)C3CC3)cccc2C1=O	/	0	98*	-16	106*	94	1	43*
CC(C)CC#Cc1ccc2c(c1)O[C@H](CN(C)C(=O)c1ccccc1F)[C@@H](C)CN([C@H](C)CO)S2(=O)=O	4	-1	88*	-82*	103*	58	-14	97*

Screening results as filed in PubChem.
